In ChEMBL document CHEMBL4513216, “Probing the Open Global Health Chemical Diversity Library for Multistage-Active Starting Points for Next-Generation Antimalarials” (ACS Infect Dis, 2020) one finds cytotoxicity data, which are given here for 97 compounds.

Each structure is given as a SMILES string.

This data set can be described thus: Toxicity liver stage against HepG2, at 10uM. The note with it: human, HepG2-A16-CD81EGFP cells; read-out: INHIBITION
It is filed as cell-based. Further details: test concentration 10 uM, cell line HepG2-A16-CD81EGFP. Put shortly: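 Uninfected HepG2-A16-CD81EGFP cells, 3 × 10^3 per well, 1536-well, plated on prespotted compound at 10 μM final, parasite-free screening media added to match infected plates; puromycin 10 μM positive, DMSO 0.5% negative; run in parallel with 48 h PbLuc assay at 37 °C, 5% CO2; viability by CellTiter-Glo luminescence, normalized to controls.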
On to `COc1cccc(NC(=O)Cn2c(=O)nc(N)c3cc(C)sc32)c1`, for which the cytotoxicity at 10 µM was -8.72%.

Consider `O=C1[C@@H]2CCN(C3CCC3)C[C@@H]2OCCN1Cc1ccncc1`, for which the cytotoxicity at 10 µM was -135%.

Regarding `COC(=O)c1ccccc1NC(=O)c1c(C)cn(C)c1CC(=O)O`, the cytotoxicity at 10 µM is -6.14%.

In the case of `CC(c1nc(C(C)(C)C)no1)N1CCN(CC(=O)N2CCOCC2)CC1` (configuration not stated), the cytotoxicity at 10 µM is -2.67%.

Take `COCCN(C)C[C@@H]1CN(C(=O)c2ccc(=O)n(C)c2)C[C@@H]1CO`: the cytotoxicity at 10 µM was -11.1%.

Take `CN1CCC(NC(=O)c2cc(Br)cc(Cl)c2O)C1=O` (configuration not stated): the cytotoxicity at 10 µM is -5.79%.

As to `CN1CCOCC12CCN(Cc1ccoc1)CC2`, the cytotoxicity at 10 µM was 2.93%.

On to `COc1ccc(CNC2(Cc3cc(CC(C)C)on3)COC2)cc1`, for which the cytotoxicity at 10 µM was determined as 4.71%.

Take `CNc1nc(C)c(C(=O)N2CCCCC2CCc2ccc(O)cc2)s1` (configuration not stated): the cytotoxicity at 10 µM worked out at 0.126%.

As to `Cc1cc(C(=O)NCC(c2ccccc2Cl)N2CCOCC2)on1` (configuration not stated), the cytotoxicity at 10 µM was determined as 2.62%.

As for `COC(=O)CCc1c(C)nn(-c2nc(C)cc(=O)[nH]2)c1C`, the cytotoxicity at 10 µM is 9.22%.

As to `COCCNC(=O)NCC(C)c1ccccc1OC` (configuration not stated), the cytotoxicity at 10 µM stood at 0.284%.

On to `Cc1ccc2nc(C3CCCN3Cc3csc(C)n3)[nH]c2c1` (configuration not stated), for which the cytotoxicity at 10 µM was determined as 1.58%.

As to `Cn1cccc1C(=O)N1CCCCC12CC(=O)N(c1cccnc1)C2` (configuration not stated), the cytotoxicity at 10 µM was -1.91%.

`CN1CCC(Nc2ccc(F)cc2OCC(F)(F)F)C1=O` (configuration not stated): the cytotoxicity at 10 µM was -0.898%.

Turning to `CN(Cc1ccc(N(C)C)cc1)C(=O)CSc1ccc(Br)cc1`, the cytotoxicity at 10 µM came out at 45.6%.

For the compound `O=C(NCCNC(=O)C1CCN(CC(F)(F)F)CC1)c1ccoc1`, the cytotoxicity at 10 µM is 5.09%.

Turning to `CCC(C)N1CCC(Oc2ccc(C(=O)NCCN(C)C)cc2Cl)CC1` (configuration not stated), the cytotoxicity at 10 µM was -2.09%.

As for `CCc1nc(CN2CCCC(NCc3cc(C)no3)C2)no1` (configuration not stated), the cytotoxicity at 10 µM was 1.59%.

Consider `COCCCC1CCCCN1C(=O)c1ccc(SCCO)cc1` (configuration not stated), for which the cytotoxicity at 10 µM is -50%.

Regarding `COc1ccc(CNC(=O)NC(C)(CO)C2CC2)c(C(F)(F)F)c1` (configuration not stated), the cytotoxicity at 10 µM worked out at 8.48%.

In the case of `CCn1nc(CNC(=O)C2CCCN(C(=O)COC)C2)c2ccccc21` (configuration not stated), the cytotoxicity at 10 µM was -1.29%.

Consider `CC(C)NC(=O)[C@@H]1C[C@H](N)CN1C(=O)C1(c2ccc(Cl)cc2)CCC1`, for which the cytotoxicity at 10 µM stood at 3.92%.

Turning to `CC(C)Cc1nc(OCC(N)=O)c(C#N)c2c1CCCC2`, the cytotoxicity at 10 µM was -9.53%.

`O=C(NCc1ccccc1CO)Nc1ccc2c(c1)CCC2`: the cytotoxicity at 10 µM amounted to 3.09%.

Take `COc1cccc(OC2CN(C(=O)c3cc(CC(C)C)nn3C)C2)c1`: the cytotoxicity at 10 µM was 53.2%.

Consider `Cc1ncsc1C(=O)N1CCCC(n2cncn2)C1` (configuration not stated), for which the cytotoxicity at 10 µM is 0.364%.

Turning to `CS(=O)(=O)Cc1ccc(NC(=O)Cc2cccnc2)cc1F`, the cytotoxicity at 10 µM came out at 1.34%.

In the case of `Cc1c(COC(C)C)cccc1NC(=O)N1CC[C@H](O)C1`, the cytotoxicity at 10 µM is -11%.

Regarding `CS(=O)(=O)N1CCOCC2(CN(Cc3ccccn3)CCO2)C1` (configuration not stated), the cytotoxicity at 10 µM was 3.42%.

Take `CCN1CCC2(CC1)CC(NC(=O)c1ccnnc1)c1ccccc12` (configuration not stated): the cytotoxicity at 10 µM is -6.9%.

In the case of `OCCN(Cc1cccnc1)c1ccc(Cl)cn1`, the cytotoxicity at 10 µM turned out to be 31.9%.

As to `CCCc1cnc(C)nc1N1CCC(F)(F)CC1`, the cytotoxicity at 10 µM was found to be 7.46%.

With `Cc1nc(C2CCCN(C(=O)c3cc(-c4ccccc4)[nH]n3)C2)no1` (configuration not stated), the cytotoxicity at 10 µM is -7.99%.

As for `O=C(Nc1ccc(F)cc1)C1CSCN1` (configuration not stated), the cytotoxicity at 10 µM is -2.76%.

Regarding `Cc1ccc(N2CCC(Nc3ccc4nnc(C)n4n3)CC2)nc1`, the cytotoxicity at 10 µM was found to be 8.56%.

As for `COCCOCC1CCN(C(=O)c2ccc3[nH]cnc3c2)C1` (configuration not stated), the cytotoxicity at 10 µM is -5.73%.

For the compound `Cc1cccc(C(=O)N2CCCC(c3nccn3Cc3cscn3)C2)n1` (configuration not stated), the cytotoxicity at 10 µM was -1.28%.

For the compound `Cc1cn2c(=O)c(-c3ccnc(N[C@@H](C)CO)n3)cnc2s1`, the cytotoxicity at 10 µM was -13.7%.

`O=C(NCC1(COc2cnccn2)C[C@@H](O)[C@@H](O)C1)C1CCCC1` (some centres not stated): the cytotoxicity at 10 µM was -1.81%.

Take `CN(C)C(=O)Cn1cc(C(=O)N2CCCc3cccc(F)c32)nn1`: the cytotoxicity at 10 µM was 1.81%.

In the case of `O=C(CCc1nc2ccccc2[nH]1)Nc1ccc2c(c1)OCC(=O)N2`, the cytotoxicity at 10 µM amounted to 17.9%.

As for `O=C(NCC1(CO)CC1)c1cccc2ccccc12`, the cytotoxicity at 10 µM is -12.5%.

Turning to `COC(=O)c1ccoc1CN(C)Cc1cc(OC)c(OC)cc1C`, the cytotoxicity at 10 µM was -1.06%.

For the compound `Cc1nc(CO[C@@H]2CN(Cc3ccccn3)[C@@H]3COC[C@@H]32)cs1`, the cytotoxicity at 10 µM was found to be 5.45%.

On to `CCOc1ccc(Cl)cc1C1CCCCN1` (configuration not stated), for which the cytotoxicity at 10 µM was 9.15%.

On to `Cc1nnc(CN(Cc2ccc(Cl)c(Cl)c2)C(C)C)o1`, for which the cytotoxicity at 10 µM was found to be 4.91%.

As for `CCn1c(CC2CCN(C(=O)C3COCCO3)CC2)nn(C)c1=O` (configuration not stated), the cytotoxicity at 10 µM was -0.525%.

As to `O=C(NCCn1nc(C2CCNC2)c2cccnc21)C1CC1` (configuration not stated), the cytotoxicity at 10 µM was -25.8%.

As for `O=C(NC[C@]1(O)CN(Cc2ccc(F)cc2)C[C@H]1O)c1ccccn1`, the cytotoxicity at 10 µM was -7.8%.

Turning to `CNc1cc(C2CCCN(C(=O)c3ccc(=O)[nH]n3)C2)ccn1` (configuration not stated), the cytotoxicity at 10 µM is -11.8%.

In the case of `CC(NC(=O)NCCCn1cccn1)c1cccnc1` (configuration not stated), the cytotoxicity at 10 µM was 23.1%.

For `CCN(CC)C(=O)[C@@H]1C[C@H](NC(=O)c2cccn2C(C)C)CN1C`, the cytotoxicity at 10 µM was 7.57%.

For the compound `O=C(Nc1cnc(Oc2ccccc2)nc1)C1CC1`, the cytotoxicity at 10 µM amounted to 0.174%.

`O=C(Nc1ccccc1N1CCOC1=O)N1CCSCC1`: the cytotoxicity at 10 µM was determined as 3.15%.

For the compound `CS(=O)(=O)N1CCc2sc(C(=O)NCc3ccncc3)cc21`, the cytotoxicity at 10 µM amounted to 2.93%.

Consider `c1cnn(CC2CN(CCCOc3ccc4c(c3)OCO4)CCO2)c1` (configuration not stated), for which the cytotoxicity at 10 µM was determined as 0.568%.

Regarding `CCn1cc2c(n1)C(COC)CN(c1ccc(C)nn1)C2` (configuration not stated), the cytotoxicity at 10 µM is 11.6%.

Turning to `Cc1cc(C)n(CC(C)CNC(=O)NCc2c(C)cc(C)[nH]c2=O)n1` (configuration not stated), the cytotoxicity at 10 µM is -7.86%.

Consider `O=C1NCCN1C1CCN(CCOc2cccc3ccccc23)CC1`, for which the cytotoxicity at 10 µM was -5.72%.

As for `CC(C)NC(=O)c1nn(C)c(NC(=O)Cc2ccccc2)c1F`, the cytotoxicity at 10 µM was -1.73%.

For the compound `NC(=O)Nc1ccc(C(=O)NCCn2cccc2)cc1`, the cytotoxicity at 10 µM was -1.23%.

On to `CC(c1ncc(C(C)(C)C)o1)N1CCN(Cc2ccc(Cl)s2)CC1` (configuration not stated), for which the cytotoxicity at 10 µM was -1.21%.

In the case of `COC(=O)C1CCN(C(=O)c2nnc3ccc(Cl)cc3n2)CC1`, the cytotoxicity at 10 µM stood at 12.3%.

In the case of `CN(C)CC1(O)CCCN(C(=O)c2cnc(-c3ccccn3)nc2)C1` (configuration not stated), the cytotoxicity at 10 µM is -5.53%.

As to `Cc1cc(C)c2c(OCC(=O)NC(C)C)nn(C)c2n1`, the cytotoxicity at 10 µM is -7.25%.

Take `COCCNC(=O)Cn1cc2c(n1)c(C)nn2C(C)C`: the cytotoxicity at 10 µM is -6.24%.

As to `Cc1cc(NCc2cn(C)nc2-c2cccnc2)n(C)n1`, the cytotoxicity at 10 µM was found to be 12%.

With `COc1coc(C(=O)Nc2nc(-c3cccnc3)cs2)cc1=O`, the cytotoxicity at 10 µM was determined as 2.66%.

Take `CC(=O)N(C)c1nc(CN2CCCC2c2cnn(C)c2)cs1` (configuration not stated): the cytotoxicity at 10 µM was -16.1%.

Regarding `Cc1noc(C)c1C(=O)NCCSCc1cccs1`, the cytotoxicity at 10 µM is -4.89%.

Take `CS(=O)(=O)N1C[C@H]2CCC[C@@]2(COCC2CCOCC2)C1`: the cytotoxicity at 10 µM was -0.173%.

As to `O=C(CCCc1ccc(F)cc1)N1C[C@@H](CN2CCOCC2)[C@@H](CO)C1`, the cytotoxicity at 10 µM is -11.8%.

With `CC(C)C1COC2(CCN(Cc3ccco3)CC2)C1` (configuration not stated), the cytotoxicity at 10 µM is -3.57%.

On to `CC(C)NS(=O)(=O)c1cc(C(=O)O)cc(-c2ccc(CN(C)C)cc2)c1`, for which the cytotoxicity at 10 µM was 13.3%.

Regarding `N#Cc1nc(COc2ccc3c(c2)OCO3)oc1NC1CCCCC1`, the cytotoxicity at 10 µM is -41.4%.

Regarding `CCCOc1cc(C)ccc1NC(=O)N(C)C`, the cytotoxicity at 10 µM is -4.59%.

Consider `c1ccc(-c2noc(CNC3CCCN(c4cccnn4)C3)n2)nc1` (configuration not stated), for which the cytotoxicity at 10 µM stood at 4.86%.

Regarding `COc1cccc2c1ccn2CC(=O)N[C@@H](CCSC)C(=O)O`, the cytotoxicity at 10 µM came to 3.2%.

Regarding `Cc1nc(C)c(C(=O)NCCn2nc3ccccn3c2=O)s1`, the cytotoxicity at 10 µM is -2.51%.

For `O=C(Cn1cnc2sccc2c1=O)NCCCc1nnc2ccccn12`, the cytotoxicity at 10 µM is 5.84%.

Consider `O=C(O)Cn1ccc2c(Cl)cccc21`, for which the cytotoxicity at 10 µM is 0.308%.

As for `CN(CC(=O)NCC(=O)Nc1ccc(F)cc1)Cc1cccs1`, the cytotoxicity at 10 µM is 0.369%.

For the compound `O=C(CCCSc1ccc(NC(=O)C2CC2)nn1)NCC1CCCO1` (configuration not stated), the cytotoxicity at 10 µM is -4.45%.

In the case of `COc1ccc2cc(C3CN(C(=O)C4CCOCC4)CCO3)ccc2c1` (configuration not stated), the cytotoxicity at 10 µM is -8.68%.

`CC(=O)c1cccc(OCCCC(=O)N(C)Cc2cnc(C)s2)c1`: the cytotoxicity at 10 µM was determined as 14.2%.

Turning to `CCn1c(SC)nnc1C1CCN(C(=O)N2CCCC2)CC1`, the cytotoxicity at 10 µM is -0.78%.

Consider `CSC(C)(C)CNC(=O)NC1CCN(CC(F)F)CC1`, for which the cytotoxicity at 10 µM was -5.12%.

On to `O=C1CC(c2ccc(C(=O)O)cc2)c2cnn(Cc3ccco3)c2N1` (configuration not stated), for which the cytotoxicity at 10 µM was -0.869%.

In the case of `CCC(C)NC(=O)Cn1c(Nc2cc(C)cc(C)c2)nc(C)cc1=O` (configuration not stated), the cytotoxicity at 10 µM was 9.91%.

Take `COc1cnc(N2CC(N3CCOCC3)C2)nc1-c1ccnn1C`: the cytotoxicity at 10 µM was found to be 6.24%.

As to `Cc1cc(NCc2ccccc2CN2CCCCC2)n2ncnc2n1`, the cytotoxicity at 10 µM is -1.86%.

Take `Cc1cc(C)n(-c2ccc(CNCc3ccc(F)cc3F)cn2)n1`: the cytotoxicity at 10 µM was -12.2%.

Consider `Cc1ccc(NC(=O)Nc2c[nH]c(=O)[nH]c2=O)c(Cl)c1`, for which the cytotoxicity at 10 µM is -4.28%.

Regarding `Cc1ccc(C(=O)N(C)CCCc2cnn(C)c2)cc1N1CCNC1=O`, the cytotoxicity at 10 µM is -4.39%.

In the case of `Cc1nc(C)c(C(=O)N2CCc3cc(F)ccc3C2C)o1` (configuration not stated), the cytotoxicity at 10 µM is 10.5%.

For the compound `Cc1cc(C(=O)N2CCc3c(nc(-c4ccncc4)[nH]c3=O)C2)no1`, the cytotoxicity at 10 µM was -1.28%.
